The record followed here is ChEMBL document CHEMBL2429849, “Substrate-based fragment identification for the development of selective, nonpeptidic inhibitors of striatal-enriched protein tyrosine phosphatase” (J Med Chem, 2013).

The structures appear in SMILES notation. Activity calls are given as the source filed them. The rule behind the calls is not given here.

The target of assay [1] is T1, Tyrosine-protein phosphatase non-receptor type 5 (Homo sapiens, UniProt P54829).
T1 sequence (P54829 whole entry): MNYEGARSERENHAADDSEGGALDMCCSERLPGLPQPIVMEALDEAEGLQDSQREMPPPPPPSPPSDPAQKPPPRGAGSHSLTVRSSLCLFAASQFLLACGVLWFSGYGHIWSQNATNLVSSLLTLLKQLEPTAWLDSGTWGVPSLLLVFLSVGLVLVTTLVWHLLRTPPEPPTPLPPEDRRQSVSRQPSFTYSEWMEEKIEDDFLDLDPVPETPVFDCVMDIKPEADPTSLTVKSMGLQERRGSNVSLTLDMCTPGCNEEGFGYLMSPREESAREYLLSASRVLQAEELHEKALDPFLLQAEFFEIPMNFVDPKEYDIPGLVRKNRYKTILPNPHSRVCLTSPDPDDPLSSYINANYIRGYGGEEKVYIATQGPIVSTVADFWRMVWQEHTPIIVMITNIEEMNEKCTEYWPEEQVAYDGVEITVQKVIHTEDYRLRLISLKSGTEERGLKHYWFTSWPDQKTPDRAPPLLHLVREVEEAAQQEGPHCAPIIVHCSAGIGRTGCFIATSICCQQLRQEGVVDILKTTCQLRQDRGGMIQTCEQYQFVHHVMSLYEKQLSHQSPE
The assay can be described thus: Inhibition of human STEP using pNPP as substrate after 5 mins by spectrophotometric plate reader analysis.

The target in assay [2] is T2, Tyrosine-protein phosphatase non-receptor type 5 (Rattus norvegicus) (UniProt P35234).
T2 sequence (whole entry): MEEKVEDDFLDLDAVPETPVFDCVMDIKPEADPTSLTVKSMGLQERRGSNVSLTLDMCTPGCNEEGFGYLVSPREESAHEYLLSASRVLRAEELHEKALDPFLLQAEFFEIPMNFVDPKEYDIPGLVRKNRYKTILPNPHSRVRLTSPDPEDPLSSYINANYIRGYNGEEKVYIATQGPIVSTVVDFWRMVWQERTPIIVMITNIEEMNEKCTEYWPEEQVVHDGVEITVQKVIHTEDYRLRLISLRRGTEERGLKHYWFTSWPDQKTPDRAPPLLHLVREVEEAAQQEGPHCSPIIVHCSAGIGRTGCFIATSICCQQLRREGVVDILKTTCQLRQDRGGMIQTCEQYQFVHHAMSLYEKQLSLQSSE
The assay can be described thus: Inhibition of STEP in Sprague-Dawley rat embryo primary cortical neurons assessed as phosphorylation of Pyk2 at 0.1 to 10 uM after 1 hr by Western blot analysis. The conditions noted are these: Cerebral cortex neuron. The method in brief:
(§1)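 E18 rat cortical neurons were trypsin-dissociated and plated on poly-D-lysine in Neurobasal with 2% B27, then grown 18–21 days at 37 °C. Compound was added at final 0, 0.1, 1 or 10 μM (0.1% DMSO) for 1 h at 37 °C. Cells were lysed in RIPA with protease/phosphatase inhibitors and protein measured by BCA. Phospho and total proteins were blotted by SDS-PAGE, with antibodies overnight at 4 °C and chemiluminescent detection.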
On the technique in general: Immunoblotting shows a protein as a band on a membrane.

The target in assay [3] is T2, Tyrosine-protein phosphatase non-receptor type 5 (Rattus norvegicus). The assay can be described thus: Inhibition of STEP in Sprague-Dawley rat embryo primary cortical neurons assessed as phosphorylation of ERK1/2 at 0.1 to 10 uM after 1 hr by Western blot analysis. The conditions noted are these: Cerebral cortex neuron. An outline of the steps: as §1
Assay [4] deals with Receptor-type tyrosine-protein phosphatase F (Homo sapiens, UniProt P10586). The assay can be described thus: Inhibition of human LAR using pNPP as substrate after 5 mins by spectrophotometric plate reader analysis. The method in brief:
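Enzyme preincubated 5 min at 27 °C with serially diluted inhibitor (from DMSO) in imidazole/NaCl buffer pH 7.0 with 0.01% Triton X-100 and 5 mM DTT. Started with pNPP (500 μM in assay) and read at 405 nm for 20 min. The pNPP KM was measured for each enzyme. Ki from nonlinear regression of substrate–velocity curves at several inhibitor levels; at least duplicate.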

The target in assay [5] is T3, Tyrosine-protein phosphatase non-receptor type 2 (Homo sapiens, UniProt P17706).
T3 sequence (P17706 whole entry): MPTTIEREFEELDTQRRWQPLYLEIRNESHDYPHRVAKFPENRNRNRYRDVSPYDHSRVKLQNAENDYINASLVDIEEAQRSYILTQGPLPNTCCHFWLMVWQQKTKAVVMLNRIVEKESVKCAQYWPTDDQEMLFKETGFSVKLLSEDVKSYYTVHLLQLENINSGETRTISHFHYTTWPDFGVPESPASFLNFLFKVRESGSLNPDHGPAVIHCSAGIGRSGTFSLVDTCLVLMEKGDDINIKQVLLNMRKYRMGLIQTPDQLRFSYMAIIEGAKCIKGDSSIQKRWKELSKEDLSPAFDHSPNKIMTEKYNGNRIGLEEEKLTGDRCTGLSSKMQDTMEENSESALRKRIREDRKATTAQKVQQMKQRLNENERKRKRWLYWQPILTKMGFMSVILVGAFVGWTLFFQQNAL
Put plainly: Inhibition of human TC-PTP using pNPP as substrate after 5 mins by spectrophotometric plate reader analysis. The method in brief: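 Selectivity assay using the STEP Ki protocol. Enzyme was preincubated 5 min at 27 °C with two- or three-fold inhibitor serial dilutions in DMSO, in imidazole/NaCl buffer at pH 7.0 with 0.01% Triton X-100 and 5 mM DTT. Reaction started with pNPP (500 μM in assay), read continuously at 405 nm for 20 min. Ki came from nonlinear regression of substrate-velocity curves, using this enzyme's pNPP KM; at least duplicate.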

For another assay, the species on record is Homo sapiens. Put plainly: Selectivity ratio of Ki for human LAR to Ki for human STEP. The method in brief: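 STEP, CD45, LAR and TC-PTP used pNPP (500 μM) in imidazole/NaCl pH 7.0 with Triton X-100, read at 405 nm for 20 min. MKP5 used DiFMUP in Tris-HCl pH 8.0. The enzyme's own pNPP KM was used in analysis; ratio of the Ki values.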
Assay [6] concerns the target T2, Tyrosine-protein phosphatase non-receptor type 5 (Rattus norvegicus). Put plainly: Inhibition of STEP in Sprague-Dawley rat embryo primary cortical neurons assessed as phosphorylation of GluN2B at 0.1 to 10 uM after 1 hr by Western blot analysis. Conditions: Cerebral cortex neuron. An outline of the steps: as §1

Sequence of Receptor-type tyrosine-protein phosphatase F (P10586 whole entry): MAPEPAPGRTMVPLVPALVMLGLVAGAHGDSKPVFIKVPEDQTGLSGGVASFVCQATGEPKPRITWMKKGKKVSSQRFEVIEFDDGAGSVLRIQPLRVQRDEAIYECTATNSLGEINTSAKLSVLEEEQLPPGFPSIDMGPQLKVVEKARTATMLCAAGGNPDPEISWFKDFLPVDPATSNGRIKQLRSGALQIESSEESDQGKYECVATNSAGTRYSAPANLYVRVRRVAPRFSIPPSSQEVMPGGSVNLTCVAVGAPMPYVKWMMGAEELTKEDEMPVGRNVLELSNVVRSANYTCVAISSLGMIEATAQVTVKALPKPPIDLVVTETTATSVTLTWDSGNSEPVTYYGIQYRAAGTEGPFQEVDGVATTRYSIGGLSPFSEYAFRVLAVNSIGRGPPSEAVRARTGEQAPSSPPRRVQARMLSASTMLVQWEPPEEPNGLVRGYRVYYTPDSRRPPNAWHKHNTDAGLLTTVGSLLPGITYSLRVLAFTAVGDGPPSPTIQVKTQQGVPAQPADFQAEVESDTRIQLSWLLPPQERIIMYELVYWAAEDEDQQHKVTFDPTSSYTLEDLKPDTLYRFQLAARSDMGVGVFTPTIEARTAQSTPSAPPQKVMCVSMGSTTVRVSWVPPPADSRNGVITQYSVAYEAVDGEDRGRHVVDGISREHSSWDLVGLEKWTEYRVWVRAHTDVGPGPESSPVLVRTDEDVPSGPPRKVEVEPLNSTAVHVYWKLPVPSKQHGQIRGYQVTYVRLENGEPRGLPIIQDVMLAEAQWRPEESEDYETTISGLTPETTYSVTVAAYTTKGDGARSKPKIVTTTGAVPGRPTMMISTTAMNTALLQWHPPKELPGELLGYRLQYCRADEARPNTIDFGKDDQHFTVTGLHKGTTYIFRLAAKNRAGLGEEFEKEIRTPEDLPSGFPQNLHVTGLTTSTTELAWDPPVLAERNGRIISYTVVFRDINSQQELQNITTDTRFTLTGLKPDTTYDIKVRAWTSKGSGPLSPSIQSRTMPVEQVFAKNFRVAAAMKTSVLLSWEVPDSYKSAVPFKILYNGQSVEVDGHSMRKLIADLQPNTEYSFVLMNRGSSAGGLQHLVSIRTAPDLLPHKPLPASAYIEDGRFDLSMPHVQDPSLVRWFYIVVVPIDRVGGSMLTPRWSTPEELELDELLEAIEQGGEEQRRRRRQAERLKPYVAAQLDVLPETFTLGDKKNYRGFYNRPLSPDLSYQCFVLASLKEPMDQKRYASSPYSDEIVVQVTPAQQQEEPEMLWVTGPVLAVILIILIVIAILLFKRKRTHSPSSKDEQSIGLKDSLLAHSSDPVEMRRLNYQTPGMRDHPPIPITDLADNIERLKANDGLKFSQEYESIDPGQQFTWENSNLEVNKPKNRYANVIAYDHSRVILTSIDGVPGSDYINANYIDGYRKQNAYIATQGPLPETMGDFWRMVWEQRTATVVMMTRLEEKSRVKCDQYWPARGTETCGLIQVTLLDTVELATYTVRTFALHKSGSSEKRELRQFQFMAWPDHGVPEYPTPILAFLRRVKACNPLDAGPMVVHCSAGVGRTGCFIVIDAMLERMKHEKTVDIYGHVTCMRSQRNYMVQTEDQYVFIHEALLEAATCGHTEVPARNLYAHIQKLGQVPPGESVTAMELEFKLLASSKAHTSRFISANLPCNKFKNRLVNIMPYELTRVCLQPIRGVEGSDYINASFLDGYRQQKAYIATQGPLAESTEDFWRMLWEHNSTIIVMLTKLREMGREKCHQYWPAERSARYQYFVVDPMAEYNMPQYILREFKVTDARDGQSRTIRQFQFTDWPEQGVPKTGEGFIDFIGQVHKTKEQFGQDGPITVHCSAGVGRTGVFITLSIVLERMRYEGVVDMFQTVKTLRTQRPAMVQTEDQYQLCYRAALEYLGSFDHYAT

A word on the Ki: it is the dissociation constant of the complex between target and ligand, obtained from inhibition or displacement. High values mean lower affinity, low ones higher affinity. Regarding `O=P(O)(O)[C@H](O)c1ccc(-c2cccc([C@H](O)c3ccc(Cl)c(Cl)c3)c2)cc1`, the Ki was found to be 7.8 µM in assay [1], 390 µM in assay [4] and 170 µM in assay [5]. The inhibition result in assay [2], in assay [3] and in assay [6] was “Active” throughout. In addition, in the assay filed under Homo sapiens, the Ratio Ki came out at 50.

Take `O=P(O)(O)[C@H](O)c1ccc(-c2cccc([C@@H](O)c3ccc(Cl)c(Cl)c3)c2)cc1`: the values for the Ki in assay [1], in assay [4] and in assay [5] were 8.9 µM, 360 µM and 164 µM, respectively. Also, the inhibition result in assay [2], in assay [3] and in assay [6] was “Active” each time. For the same compound, the Ratio Ki in the assay listed under Homo sapiens turned out to be 40.
